Experimental data reported in ChEMBL document CHEMBL4350961, “Discovery of Pyrrolo[3,2- d]pyrimidin-4-one Derivatives as a New Class of Potent and Cell-Active Inhibitors of P300/CBP-Associated Factor Bromodomain” (J Med Chem, 2019).
Calls of active or inactive are those of the source. The calls are words filed in the database; no cut-off is given here.

Tests used:
[1] = target: Protein kinase C epsilon type (Homo sapiens) (UniProt Q02156); assay: Inhibition of recombinant human PKCepsilon (2 to end residues) at 10 uM using ERMRPRKRQGSVRRRV as substrate measured after 40 mins in presence of [gamma33P]ATP by scintillation counting method
[2] = target: TRAF2 and NCK-interacting protein kinase (Homo sapiens) (UniProt Q9UKE5); assay: Inhibition of human TNIK (1 to 367 residues) using RLGRDKYKTLRQIRQ as substrate measured after 40 mins in presence of [gamma33P]ATP by scintillation counting method
[3] = target: Tyrosine-protein kinase JAK1 (Homo sapiens) (UniProt P23458); assay: Inhibition of recombinant human JAK1 (866 to end residues) at 10 uM using GEEPLYWSFPAKKK as substrate measured after 40 mins in presence of [gamma33P]ATP by scintillation counting method
[4] = target: ATPase family AAA domain-containing protein 2 (Homo sapiens) (UniProt Q6PL18); assay: Binding affinity to human N-terminal His-tagged ATAD2 assessed as change in melting temperature at 10 uM by SYPRO orange dye-based fluorescence assay
In short: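 Thermal shift with His-tagged human bromodomain at 2 μM final in 10 mM HEPES pH 7.5, 500 mM NaCl. Compound at 10 μM final with 0.1% DMSO; SYPRO Orange at 1:1000. Equilibrated 3 min at 25 °C, then heated from 25 to 95 °C at 1 °C/min. Melting temperature shift taken from fluorescence; at least duplicate.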

[5] = target: Cyclin-dependent kinase 14/Cyclin-Y (Homo sapiens) (UniProt O94921+Q8ND76); assay: Inhibition of human CDK14/cyclinY at 10 uM by radiometric method; type: protein-complex assay
In short: (§1)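 Kinase panel of 422 kinases screened by Eurofins KinaseProfiler at a single test-compound concentration of 10 µM.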

[6] = target: Maternal embryonic leucine zipper kinase (Homo sapiens) (UniProt Q14680); assay: Inhibition of recombinant human MELK (1 to 340 residues) at 10 uM using KKLNRTLSFAEPG as substrate measured after 40 mins in presence of [gamma33P]ATP by scintillation counting method
[7] = tested on: Tyrosine-protein kinase ABL1 (Homo sapiens), P00519 [M351T]; assay: Inhibition of recombinant human ABL M351T mutant (27 to end residues) at 10 uM using EAIYAAPFAKKK as substrate measured after 40 mins in presence of [gamma33P]ATP by scintillation counting method
[8] = tested on: Protein kinase C eta type (Homo sapiens), P24723 [UNDEFINED MUTATION]; assay: Inhibition of recombinant human PKCeta V108L/G109R/L392Q mutant (2 to end residues) at 10 uM using ERMRPRKRQGSVRRRV as substrate measured after 40 mins in presence of [gamma33P]ATP by scintillation counting method
[9] = target: Serine/threonine-protein kinase mTOR (Homo sapiens) (UniProt P42345); assay: Inhibition of recombinant full-length human mTOR at 10 uM measured after 40 mins in presence of [gamma33P]ATP by scintillation counting method
[10] = species on record: Homo sapiens; assay: Inhibition of recombinant full-length human PKBalpha […] mutant at 10 uM using GRPRTSSFAEGKK as substrate measured after 40 mins in presence of [gamma33P]ATP by scintillation counting method
[11] = target: Fibroblast growth factor receptor 2 (Homo sapiens) (UniProt P21802); assay: Inhibition of recombinant human FGFR2 (456 to 770 residues) at 10 uM using poly(Glu, Tyr) 4:1 as substrate measured after 40 mins in presence of [gamma33P]ATP by scintillation counting method
[12] = target: STE20-like serine/threonine-protein kinase (Homo sapiens) (UniProt Q9H2G2); assay: Inhibition of human SLK (1 to 373 residues) using RLGRDKYKTLRQIRQ as substrate measured after 40 mins in presence of [gamma33P]ATP by scintillation counting method
In short: as §1

[13] = target: Aurora kinase B (Homo sapiens) (UniProt Q96GD4); assay: Inhibition of recombinant full-length human AURKB at 10 uM using AKRRRLSSLRA as substrate measured after 40 mins in presence of [gamma33P]ATP by scintillation counting method
[14] = target: Calcium/calmodulin-dependent protein kinase type 1 (Homo sapiens) (UniProt Q14012); assay: Inhibition of recombinant human CaMK1 (2 to end residues) at 10 uM using calmodulin as substrate measured after 40 mins in presence of [gamma33P]ATP by scintillation counting method
[15] = target: AP2-associated protein kinase 1 (Homo sapiens) (UniProt Q2M2I8); assay: Inhibition of human AAK1 at 10 uM using peptide substrate measured after 120 mins in presence of [gamma33P]ATP by scintillation counting method
In short: as §1

[16] = tested on: Epidermal growth factor receptor (Homo sapiens), P00533 [L858R,T790M]; assay: Inhibition of recombinant human EGFR T790M/L858R mutant (696 to end residues) at 10 uM using GGMEDIYFEFMGGKKK as substrate measured after 40 mins in presence of [gamma33P]ATP by scintillation counting method
[17] = target: cGMP-dependent protein kinase 1 (Homo sapiens) (UniProt Q13976); assay: Inhibition of recombinant full-length human PKG1alpha at 10 uM using RRRLSFAEPG as substrate measured after 40 mins in presence of [gamma33P]ATP by scintillation counting method
[18] = target: Dual specificity tyrosine-phosphorylation-regulated kinase 3 (Homo sapiens) (UniProt O43781); assay: Inhibition of recombinant full-length human DYRK3 at 10 uM using RRRFRPASPLRGPPK as substrate measured after 40 mins in presence of [gamma33P]ATP by scintillation counting method
[19] = target: Insulin receptor-related protein (Homo sapiens) (UniProt P14616); assay: Inhibition of recombinant human IRR (943 to 1266 residues) at 10 uM using myelin basic protein as substrate measured after 40 mins in presence of [gamma33P]ATP by scintillation counting method
[20] = target: Eukaryotic translation initiation factor 2-alpha kinase 1 (Homo sapiens) (UniProt Q9BQI3); assay: Inhibition of recombinant human HRI (140 to end residues) at 10 uM using RSRSRSRSRSRSRSR as substrate measured after 120 mins in presence of [gamma33P]ATP by scintillation counting method
[21] = target: 3-phosphoinositide-dependent protein kinase 1 (Homo sapiens) (UniProt O15530); assay: Inhibition of recombinant human PDK1 (52 to end residues) at 10 uM using PDKtide as substrate measured after 40 mins in presence of [gamma33P]ATP by scintillation counting method
[22] = target: Serine/threonine-protein kinase D3 (Homo sapiens) (UniProt O94806); assay: Inhibition of recombinant full-length human PKD3 at 10 uM using KKLRRTLSVA as substrate measured after 40 mins in presence of [gamma33P]ATP by scintillation counting method
[23] = target: Serine/threonine-protein kinase PAK 1 (Homo sapiens) (UniProt Q13153); assay: Inhibition of recombinant human PAK1 (150 to end residues) at 10 uM using RRRLSFAEPG as substrate measured after 40 mins in presence of [gamma33P]ATP by scintillation counting method

Sequence of Tyrosine-protein kinase JAK1 (Homo sapiens) (P23458 whole entry, the tested form may be a part): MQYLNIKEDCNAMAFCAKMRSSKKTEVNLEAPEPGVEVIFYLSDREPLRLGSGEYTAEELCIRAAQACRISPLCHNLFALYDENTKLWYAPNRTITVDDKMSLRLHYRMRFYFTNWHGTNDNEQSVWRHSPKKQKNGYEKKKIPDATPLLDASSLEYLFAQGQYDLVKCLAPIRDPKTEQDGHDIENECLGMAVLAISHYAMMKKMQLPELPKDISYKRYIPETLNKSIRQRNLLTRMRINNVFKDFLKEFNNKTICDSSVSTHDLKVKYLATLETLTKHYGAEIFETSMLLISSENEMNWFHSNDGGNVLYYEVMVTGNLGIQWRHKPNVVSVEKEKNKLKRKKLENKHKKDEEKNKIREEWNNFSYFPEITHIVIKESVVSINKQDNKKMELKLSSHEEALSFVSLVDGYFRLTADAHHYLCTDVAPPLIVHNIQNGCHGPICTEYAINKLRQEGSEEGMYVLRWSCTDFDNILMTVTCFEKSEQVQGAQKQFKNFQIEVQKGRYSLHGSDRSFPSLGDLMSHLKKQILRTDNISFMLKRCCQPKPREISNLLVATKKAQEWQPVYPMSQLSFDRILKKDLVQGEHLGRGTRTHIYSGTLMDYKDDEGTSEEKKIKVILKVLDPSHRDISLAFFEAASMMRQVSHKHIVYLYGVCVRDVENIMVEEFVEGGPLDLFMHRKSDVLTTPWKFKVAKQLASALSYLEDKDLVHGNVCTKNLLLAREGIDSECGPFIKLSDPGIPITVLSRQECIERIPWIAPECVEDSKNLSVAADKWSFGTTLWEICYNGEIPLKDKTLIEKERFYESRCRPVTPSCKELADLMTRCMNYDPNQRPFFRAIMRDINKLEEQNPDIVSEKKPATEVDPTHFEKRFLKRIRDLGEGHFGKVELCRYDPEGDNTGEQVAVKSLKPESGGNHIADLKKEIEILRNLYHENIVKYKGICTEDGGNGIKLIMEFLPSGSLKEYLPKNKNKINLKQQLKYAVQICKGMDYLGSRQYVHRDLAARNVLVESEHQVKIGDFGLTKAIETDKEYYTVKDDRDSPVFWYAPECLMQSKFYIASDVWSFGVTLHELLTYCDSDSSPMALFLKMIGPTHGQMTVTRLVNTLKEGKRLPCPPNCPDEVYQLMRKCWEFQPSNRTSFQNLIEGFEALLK
Sequence of Protein kinase C epsilon type (Homo sapiens) (Q02156 whole entry, looked up, the tested form may be a part): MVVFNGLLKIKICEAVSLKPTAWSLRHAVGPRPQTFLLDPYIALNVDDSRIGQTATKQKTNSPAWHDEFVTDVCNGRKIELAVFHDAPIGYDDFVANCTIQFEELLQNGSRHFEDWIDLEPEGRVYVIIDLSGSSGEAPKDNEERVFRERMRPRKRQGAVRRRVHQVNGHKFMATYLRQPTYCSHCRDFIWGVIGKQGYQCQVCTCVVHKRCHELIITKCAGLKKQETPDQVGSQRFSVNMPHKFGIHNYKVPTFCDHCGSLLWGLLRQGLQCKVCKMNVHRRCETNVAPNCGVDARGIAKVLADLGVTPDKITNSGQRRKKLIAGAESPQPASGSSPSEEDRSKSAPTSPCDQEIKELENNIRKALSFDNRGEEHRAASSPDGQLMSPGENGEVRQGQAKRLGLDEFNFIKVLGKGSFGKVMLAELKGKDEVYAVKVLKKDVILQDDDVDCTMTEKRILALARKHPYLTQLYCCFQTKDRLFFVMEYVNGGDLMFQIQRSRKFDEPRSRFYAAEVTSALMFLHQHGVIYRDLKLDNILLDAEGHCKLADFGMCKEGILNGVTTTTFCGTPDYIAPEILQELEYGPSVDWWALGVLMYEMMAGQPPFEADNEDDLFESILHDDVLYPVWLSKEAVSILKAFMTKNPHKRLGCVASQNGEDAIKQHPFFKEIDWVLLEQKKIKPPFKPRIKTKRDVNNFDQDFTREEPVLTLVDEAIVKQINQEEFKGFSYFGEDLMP
Sequence of Eukaryotic translation initiation factor 2-alpha kinase 1 (Homo sapiens) (Q9BQI3 whole entry): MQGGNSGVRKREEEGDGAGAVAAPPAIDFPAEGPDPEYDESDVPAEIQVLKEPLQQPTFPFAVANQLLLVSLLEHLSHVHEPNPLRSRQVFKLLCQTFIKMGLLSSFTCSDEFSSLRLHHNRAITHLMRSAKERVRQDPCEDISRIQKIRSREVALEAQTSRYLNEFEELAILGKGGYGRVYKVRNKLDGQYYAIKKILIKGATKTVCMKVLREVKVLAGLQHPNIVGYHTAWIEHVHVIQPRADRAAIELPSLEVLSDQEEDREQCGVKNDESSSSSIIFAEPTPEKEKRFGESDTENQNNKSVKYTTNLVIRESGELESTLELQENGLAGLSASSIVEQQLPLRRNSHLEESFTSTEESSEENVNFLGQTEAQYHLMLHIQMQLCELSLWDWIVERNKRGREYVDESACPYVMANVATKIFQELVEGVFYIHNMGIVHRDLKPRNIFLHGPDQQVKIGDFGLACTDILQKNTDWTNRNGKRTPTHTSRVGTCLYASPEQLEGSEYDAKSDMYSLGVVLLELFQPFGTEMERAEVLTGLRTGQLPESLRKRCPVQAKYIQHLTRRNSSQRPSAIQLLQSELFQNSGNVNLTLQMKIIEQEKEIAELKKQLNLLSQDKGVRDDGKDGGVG
Sequence of Aurora kinase B (Homo sapiens) (Q96GD4 whole entry): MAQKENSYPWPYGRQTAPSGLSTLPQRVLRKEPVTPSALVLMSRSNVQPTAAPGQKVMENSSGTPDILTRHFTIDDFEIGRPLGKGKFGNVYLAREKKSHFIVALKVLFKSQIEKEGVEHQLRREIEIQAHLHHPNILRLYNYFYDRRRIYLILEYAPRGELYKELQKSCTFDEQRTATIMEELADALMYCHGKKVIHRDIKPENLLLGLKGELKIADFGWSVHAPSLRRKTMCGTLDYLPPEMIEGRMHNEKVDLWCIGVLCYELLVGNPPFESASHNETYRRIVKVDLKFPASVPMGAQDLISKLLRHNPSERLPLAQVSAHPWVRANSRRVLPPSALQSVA
Sequence of Dual specificity tyrosine-phosphorylation-regulated kinase 3 (Homo sapiens) (O43781 whole entry, the tested form may be a part): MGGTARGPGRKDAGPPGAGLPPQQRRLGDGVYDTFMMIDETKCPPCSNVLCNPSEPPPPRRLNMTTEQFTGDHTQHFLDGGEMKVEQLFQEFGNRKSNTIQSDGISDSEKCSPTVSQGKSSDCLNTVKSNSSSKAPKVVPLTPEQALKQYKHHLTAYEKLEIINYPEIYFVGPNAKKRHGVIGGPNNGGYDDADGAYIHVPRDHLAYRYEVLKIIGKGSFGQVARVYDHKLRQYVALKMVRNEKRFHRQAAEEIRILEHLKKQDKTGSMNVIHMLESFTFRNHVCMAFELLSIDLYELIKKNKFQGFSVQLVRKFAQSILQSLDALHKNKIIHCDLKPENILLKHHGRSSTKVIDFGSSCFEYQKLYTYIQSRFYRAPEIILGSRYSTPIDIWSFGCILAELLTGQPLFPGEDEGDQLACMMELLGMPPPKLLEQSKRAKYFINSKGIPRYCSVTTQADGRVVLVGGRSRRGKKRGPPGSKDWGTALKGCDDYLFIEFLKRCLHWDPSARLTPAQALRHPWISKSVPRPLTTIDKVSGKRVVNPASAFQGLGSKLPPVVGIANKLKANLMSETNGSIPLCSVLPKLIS
Sequence of STE20-like serine/threonine-protein kinase (Homo sapiens) (Q9H2G2 whole entry, looked up, the tested form may be a part): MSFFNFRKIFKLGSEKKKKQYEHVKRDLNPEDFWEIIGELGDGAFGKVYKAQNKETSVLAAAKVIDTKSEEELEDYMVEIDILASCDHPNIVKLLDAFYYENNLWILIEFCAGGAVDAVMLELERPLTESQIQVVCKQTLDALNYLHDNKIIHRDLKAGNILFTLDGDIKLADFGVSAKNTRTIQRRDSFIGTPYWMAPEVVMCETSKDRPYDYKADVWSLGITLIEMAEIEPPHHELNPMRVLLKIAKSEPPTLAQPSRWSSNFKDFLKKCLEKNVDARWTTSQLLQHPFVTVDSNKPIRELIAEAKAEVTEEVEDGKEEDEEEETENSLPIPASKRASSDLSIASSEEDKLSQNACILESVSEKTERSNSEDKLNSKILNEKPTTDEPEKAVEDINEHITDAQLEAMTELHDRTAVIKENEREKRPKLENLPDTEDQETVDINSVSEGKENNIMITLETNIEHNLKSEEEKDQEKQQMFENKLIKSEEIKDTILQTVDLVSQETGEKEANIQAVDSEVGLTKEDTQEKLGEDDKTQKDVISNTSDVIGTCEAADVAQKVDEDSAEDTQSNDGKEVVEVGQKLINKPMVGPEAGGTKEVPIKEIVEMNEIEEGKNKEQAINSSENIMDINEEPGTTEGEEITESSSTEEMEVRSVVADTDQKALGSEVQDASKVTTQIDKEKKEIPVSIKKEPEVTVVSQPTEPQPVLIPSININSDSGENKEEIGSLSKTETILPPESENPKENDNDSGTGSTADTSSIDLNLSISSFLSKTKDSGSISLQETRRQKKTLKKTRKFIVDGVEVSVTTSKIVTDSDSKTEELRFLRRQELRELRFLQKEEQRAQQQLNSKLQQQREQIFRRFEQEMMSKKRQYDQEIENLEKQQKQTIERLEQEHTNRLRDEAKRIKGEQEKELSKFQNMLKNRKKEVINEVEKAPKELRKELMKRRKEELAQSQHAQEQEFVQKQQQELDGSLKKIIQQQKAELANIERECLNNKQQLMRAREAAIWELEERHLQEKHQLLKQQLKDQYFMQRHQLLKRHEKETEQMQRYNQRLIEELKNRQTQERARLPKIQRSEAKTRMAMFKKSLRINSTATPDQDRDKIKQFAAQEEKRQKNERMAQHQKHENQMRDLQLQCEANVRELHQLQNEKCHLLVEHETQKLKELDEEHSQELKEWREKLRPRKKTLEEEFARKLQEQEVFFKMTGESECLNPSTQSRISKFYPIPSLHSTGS
Sequence of Calcium/calmodulin-dependent protein kinase type 1 (Homo sapiens) (Q14012 whole entry, looked up): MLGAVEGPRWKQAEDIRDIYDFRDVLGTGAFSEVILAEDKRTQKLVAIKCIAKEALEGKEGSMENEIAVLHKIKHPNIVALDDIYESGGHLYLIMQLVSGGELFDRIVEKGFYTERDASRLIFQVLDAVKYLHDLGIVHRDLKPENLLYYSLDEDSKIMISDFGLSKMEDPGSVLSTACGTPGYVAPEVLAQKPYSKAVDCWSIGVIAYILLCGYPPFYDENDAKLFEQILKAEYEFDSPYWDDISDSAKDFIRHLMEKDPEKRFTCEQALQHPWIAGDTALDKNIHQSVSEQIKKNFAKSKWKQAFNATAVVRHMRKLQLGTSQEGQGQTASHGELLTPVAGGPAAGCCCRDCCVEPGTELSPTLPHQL

## CN1C[C@H](Nc2nc3cc[nH]c3c(=O)n2C)C[C@H](c2ccc3c(c2)OCCO3)C1
[1]
  inhibition: inactive
[2]
  inhibition: inactive
[3]
  inhibition: inactive
[4]
  ΔTm: 0.3 °C
[5]
  inhibition: inactive
[6]
  inhibition: inactive
[7]
  inhibition: inactive
[8]
  inhibition: inactive
[9]
  inhibition: inactive
[10]
  inhibition: inactive
[11]
  inhibition: inactive
[12]
  inhibition: inactive
[13]
  inhibition: inactive
[14]
  inhibition: inactive
[15]
  inhibition: inactive
[16]
  inhibition: inactive
[17]
  inhibition: inactive
[18]
  inhibition: inactive
[19]
  inhibition: inactive
[20]
  inhibition: inactive
[21]
  inhibition: inactive
[22]
  inhibition: inactive
[23]
  inhibition: inactive
